Measurements: ChEMBL document CHEMBL1123901, “Inhibition of delayed hypersensitivity reactions by cinnamyl 1-thioglycosides” (J Med Chem, 1987)

What was measured:
Type in all cases: functional
Mus musculus [1] = experiment: Percent reduction in mice after oral administration 2.5 mg/kg
Outline: (§1)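 DTH in A/J female mice (20-23 g): cyclophosphamide 200 mg/kg sc, then iv sensitization with 10^8 washed SRBC 3 days later. On day 6 after sensitization, one hind footpad challenged with 10^8 SRBC in 20 μL, the other given saline. Dosing ip or po to overnight-fasted mice 20 min before challenge. Swelling read at 24 and 48 h as antigen minus saline footpad (mm × 10), by constant-pressure caliper.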

Mus musculus [2] = experiment: Compound was administered orally to mice before increase in foot-pad thickness at a dose of 2.5 mg/kg; conditions: route oral; outline: as §1
Cavia porcellus [3] = species: Cavia porcellus; experiment: Effect on guinea pig T cell proliferation was tested by measuring the incorporation of [3H]-thymidine uptake at the concentration of 0 uM
Outline: (§2)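 Strain 2 female guinea pigs were immunized with 100 μg OVA in CFA split over the footpads. At day 14 they received mineral oil ip, and the exudate was collected 4 days later. T cells were enriched on nylon wool. 2×10^5 cells per well were cultured with 10% irradiated (2100 rads) exudate cells, OVA (10 μg/mL) and compound, for 72 h at 37 °C in 5% CO2. [3H]thymidine (1 μCi) was added 18-24 h before harvest. Triplicate wells; mean Δcpm ± SD.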

Cavia porcellus [4] = species: Cavia porcellus; experiment: Inhibitory activity against [3H]thymidine uptake by cinnamyl 1-thioglycosides in guinea pig T cell proliferation; conditions: Cavia porcellus, T-cell, 72 h; outline: as §2
Cavia porcellus [5] = species: Cavia porcellus; experiment: Effect on guinea pig T cell proliferation was tested by measuring the incorporation of [3H]thymidine uptake at the concentration of 1000 uM; outline: as §2
Cavia porcellus [6] = species: Cavia porcellus; experiment: Effect on guinea pig T cell proliferation was tested by measuring the incorporation of [3H]thymidine uptake at the concentration of 250 uM; outline: as §2
Cavia porcellus [7] = species: Cavia porcellus; experiment: Effect on guinea pig T cell proliferation was tested by measuring the incorporation of [3H]thymidine uptake at the concentration of 750 uM; outline: as §2
Cavia porcellus [8] = species: Cavia porcellus; experiment: Effect on guinea pig T cell proliferation was tested by measuring the incorporation of [3H]thymidine uptake at the concentration of 500 uM; outline: as §2
Cavia porcellus [9] = species: Cavia porcellus; experiment: Effect on guinea pig T cell proliferation was tested by measuring the incorporation of [3H]thymidine uptake at the concentration of 10 uM; outline: as §2
Cavia porcellus [10] = species: Cavia porcellus; experiment: Effect on guinea pig T cell proliferation was ested by measuring the incorporation of (+/)-[3H]thymidine uptake at the concentration of 100 uM; outline: as §2

`C[C@@H]1C[C@H]2[C@@H]3CCC4=CC(=O)C=C[C@]4(C)[C@@]3(F)[C@@H](O)C[C@]2(C)[C@@]1(O)C(=O)CO` [DEXAMETHASONE] was tested. Which Reduction (Mus musculus [1]) did it give?
Its Reduction is 68%.

And the Activity (Mus musculus [2])?
The Activity was 0.3 mm x10.

With `[N-]=[N+]=NCC1OC(SC/C=C/c2ccccc2)C(O)C(O)C1O` (stereo not given) as the molecule, how does the Activity (Cavia porcellus [3]) read?
Its Activity is 33.5 Δcpm x10e-3.

And the IC50 (Cavia porcellus [4])?
The IC50 was 240 µM.

And the Activity (Cavia porcellus [5])?
Its Activity is 0.06 Δcpm x10e-3.

What about the Activity (Cavia porcellus [6]) of the same molecule?
The Activity was 14.3 Δcpm x10e-3.

What about the Activity (Cavia porcellus [7]) of the same molecule?
The Activity was 0 Δcpm x 10^-3.

And the Activity (Cavia porcellus [8])?
Its Activity is 2.26 Δcpm x10e-3.

And the Activity (Cavia porcellus [9])?
Its Activity is 21 Δcpm x10e-3.

What about the Activity (Cavia porcellus [10]) of the same molecule?
The Activity was 21.1 Δcpm x10e-3.
